Compound activity as filed in PubChem BioAssay.
FXIIa inh 1536 – inhibitors of human coagulation factor XIIa; P00748; inhibition, % at 5 µM; purified FXIIa, Boc-QGR-AMC fluorogenic substrate, 2 h; 0.3% of 220,000 active; AID 800; in the data active = inhibition above about 40%;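 also: 0% = enzyme with no compound and 100% = blank without enzyme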
KLK5 inh – inhibitors of human kallikrein 5 | 0.59% of 210,000 active | AID 873 | inhibition, % at 5 µM | Q9Y337 | recombinant hK5, fluorogenic AMC substrate cleavage;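 active = inhibition of 40% or more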;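 also: 0% = enzyme controls without compound and 100% = no-enzyme blanks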
Target sequence (Q9Y337 67-293 limits assumed): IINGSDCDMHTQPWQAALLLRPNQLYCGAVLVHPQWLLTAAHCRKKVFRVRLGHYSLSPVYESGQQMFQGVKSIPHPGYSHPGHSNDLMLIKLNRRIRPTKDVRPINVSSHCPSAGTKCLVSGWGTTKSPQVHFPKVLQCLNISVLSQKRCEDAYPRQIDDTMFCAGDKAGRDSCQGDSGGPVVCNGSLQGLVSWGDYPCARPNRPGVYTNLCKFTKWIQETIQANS
DTT redox prof – compounds producing H2O2 with reducing agent – biochemical, NIH compound library profiling, artefact control for MLSCN library redox annotation, primary screen; DTT-dependent redox cycling H2O2, phenol red/HRP absorbance; 100% = 100 µM peroxide control, 0% = buffer; activation, % at 10 µM; 0.03% of 200,000 active; AID 878;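 active = activation of at least 50% relative to the plate's high and low controls in the primary single-dose screen; inactive = activation below 50%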;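 also: compound incubated with DTT at 0.8 mM final as the reducing agent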
S1P3 antagonist – blocks the human S1P3 receptor. Q99500. CHO S1P3 NFAT-BLA reporter, FRET fluorescence, antagonist mode. inhibition, % at 4.98 µM. 0.27% of 170,000 active. AID 485;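 active = inhibition above the plate cutoff, the mean inhibition of test wells on that plate plus 3 SD, cut at about 28% in these data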;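 also: cells challenged with S1P at its EC80 of 0.8 µM; blue over green emission ratio from cleaved BLA substrate after 4 h stimulation; 0% = S1P-stimulated wells and 100% = unstimulated DMSO-only wells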
Thrombin inh – thrombin (human) inhibition; inhibition, % at 5 µM; 0.26% of 220,000 active; P00734; alpha-thrombin, Boc-VPR-AMC fluorogenic substrate cleavage;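 active = inhibition at or above 40%; inactive = inhibition below 40%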;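 also: 0% = enzyme with no compound and 100% = wells without enzyme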
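Test system: human alpha-thrombin; medium: pH 7.5 Tris-saline with Tween 20; times: reaction at room temperature; signal: AMC fluorescence at 355 nm excitation and 460 nm emission; also added: Boc-VPR-AMC substrate, 15 µM final; dosing: one concentration per compound, 5 µM, with 0.2% DMSO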
FXIa inh – factor XIa (human) inhibition. P03951. purified FXIa, Boc-Glu-Ala-Arg-AMC fluorogenic substrate. inhibition, % at 5 µM. 0.14% of 220,000 active. AID 798;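 active = inhibition of at least 40%; inactive = inhibition below 40%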;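 also: fluorescence of freed AMC excited at 355 nm; 0% = enzyme without compound and 100% = no enzyme blank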
Starred values were filed as active, the others as inactive; · = no result given. Shown are actives, neighbours in structure and some others; about 1.2% of the full set was active somewhere.

SMILES	FXIIa inh 1536	KLK5 inh	DTT redox prof	S1P3 antagonist	Thrombin inh	FXIa inh
O=C(NNC(=O)c1cccc2ccccc12)c1ccc2c(c1)OCO2	9	-7	·	-1	-4	4
COc1cc(NC(=O)c2cccs2)c(OC)cc1NC(=O)CCC(=O)Nc1ccc2ncccc2c1	15	54*	-1	-20	19	27
CSc1nc(-c2ccccc2)nn1C(=O)c1ccc(Cl)cc1	17	68*	-5	·	84*	20
CCc1ccc(NC(=O)CCn2cccc2)cc1	14	15	0	·	11	41*
COc1ccc2[nH]c3c(NCCC4=CCCCC4)ncnc3c2c1	0	0	0	22	1	-5
Cc1nn(C)cc1CN1CCC(CO)(CCOc2ccccc2)CC1	27	·	-2	-23	68*	23
O=C(NNS(=O)(=O)c1ccc(F)cc1F)c1csc(-c2cccnc2)n1	3	-2	·	10	-3	3
Cc1cccc(-c2nc3c(c(=O)c4ccccc4n3C)c(=O)n2-c2ccccc2)c1	11	3	·	7	4	4
CC(C)Cc1cc(C(=O)NCCN2CCOCC2)no1	0	44*	0	-3	23	5
C=CCOC(=O)C1=C(C)N=C2SCCC(=O)N2C1c1cccs1 (stereo not drawn)	71*	9	0	22	4	8
Cc1cc(=O)n2c(n1)SCOC2	43*	35	·	8	5	21
COc1cc(/C=N/NC(=O)C(=O)Nc2ccccn2)ccc1O	4	70*	-1	-19	29	12
CCOCCn1c(SCCCc2ccccc2)nc2c1c(=O)[nH]c(=O)n2C	9	14	-6	·	-2	7
COC(=O)c1ccc(Nc2nc(C)cc(=O)[nH]2)cc1	41*	-16	-3	-51	3	24
COc1ccccc1/C=C/C=c1\sc2nc(=O)c(Cc3ccccc3)nn2c1=O	3	2	·	-16	0	2
O=C(NCc1ccccc1F)C1CCN(C(=O)NCc2ccccc2)CC1	19	-13	2	68*	-5	3
Cc1ccc(/C=C/C(=O)Nc2cccc(S(=O)(=O)N3CCOCC3)c2)o1	7	72*	0	-9	40	-5
CC(C)c1cc(C(=O)OCC(=O)NC(=O)NCc2ccco2)c(O)c(C(C)C)c1	5	1	-2	-4	3	1
Cc1ccc(-c2nc(CS(=O)(=O)CC(=O)N3CCc4ccccc4C3)c(C)o2)cc1	51*	-1	-1	-18	-8	36
Cc1ccc(NC2c3ncccc3C(=O)N2c2ccccc2C)cc1C (stereo not drawn)	13	47*	-4	1	5	-1
NNc1nc2ccc(Cl)cc2s1	2	-10	0	-13	-7	-1
COc1cc(OC)cc(-n2nc(C(=O)NCCCN3CCOCC3)c3ccccc3c2=O)c1	8	14	-2	18	-1	5
CC(=O)c1c(NCCc2ccccc2)nc(=S)n(-c2ccccc2)c1C	10	0	-1	-7	-16	-6
O=C(Nc1cc(=O)c2ccccc2o1)N1CCOCC1	-7	-11	-1	11	-5	9
O=C(NC(=S)Nc1ccc(S(=O)(=O)Nc2nccs2)cc1)c1ccccc1F	77*	10	0	8	19	28
SMILES	FXIIa inh 1536	KLK5 inh	DTT redox prof	S1P3 antagonist	Thrombin inh	FXIa inh
C=CCc1cccc(/C=N/NC(=O)CCCNc2ccc(C)cc2)c1O	5	47*	0	-2	20	8
CCOc1cc(/C=N/Nc2nc(Nc3ccccc3)nc(N3CCCCC3)n2)ccc1OCC(=O)O	19	45*	0	-4	-9	24
C=CCc1cccc(/C=N/NC(=O)CNc2cccc3ccccc23)c1O	-2	-17	0	-34	-8	-7
Clc1ccccc1-c1nc(-c2cccnc2)no1	15	57*	4	1	16	9
O=C(N/N=C/c1cccc([N+](=O)[O-])c1)C1CC(=O)N(c2ccc(Cl)cc2)C1 (stereo not drawn)	6	-3	1	·	-6	-5
O=C(NCCOC(=O)C1COc2ccccc2O1)C1COc2ccccc2O1 (stereo not drawn)	0	46*	14	3	25	5
